Source: ChEMBL document CHEMBL3739299, “8-Hydroxyquinoline-based inhibitors of the Rce1 protease disrupt Ras membrane localization in human cells” (Bioorg Med Chem, 2016)
Activity calls are given as the source filed them. The calls are words filed in the database; no cut-off is given here.

How the values were obtained:
[1] = target: T1, CAAX prenyl protease 2 (Homo sapiens) (UniProt Q9Y256); test: Inhibition of human Rce1-mediated CaaX protease activity using […] and […] as substrate assessed as residual activity at 10 uM measured every 30 to 60 seconds for 60 mins
T1 sequence (whole entry): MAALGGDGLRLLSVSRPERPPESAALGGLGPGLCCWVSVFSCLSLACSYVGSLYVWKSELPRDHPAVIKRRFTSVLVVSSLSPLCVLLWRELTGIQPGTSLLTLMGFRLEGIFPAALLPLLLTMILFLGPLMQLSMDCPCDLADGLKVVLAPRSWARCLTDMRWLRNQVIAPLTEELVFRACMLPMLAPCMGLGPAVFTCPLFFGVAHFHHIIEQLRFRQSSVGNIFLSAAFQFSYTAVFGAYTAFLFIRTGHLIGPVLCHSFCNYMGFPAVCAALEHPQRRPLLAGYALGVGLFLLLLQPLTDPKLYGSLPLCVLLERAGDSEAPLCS
Method in brief: (§1)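 Membranes from yeast SM3614 (ste24 rce1 null) overexpressing human Rce1, 0.25 mg/mL final in 200 mM Tris pH 7.5, 200 mM NaCl, 1 mg/mL BSA. […] Reaction started with 20 μM ABZ-KSKTKC(farnesyl)QLIM. Fluorescence (ex 320/em 420) read every 30–60 s for 60 min at 30 °C. Initial velocities trypsin-normalised; activity given as % of DMSO control.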

CAAX prenyl protease 2 = target: T2, CAAX prenyl protease 2 (Homo sapiens, UniProt Q9Y256); test: Inhibition of human Rce1-mediated CaaX protease activity using ABZ-KSKTKC(farnesyl)QIIM and ABZ-KSKTKC(farnesyl)VIQI as substrate assessed as residual activity measured every 30 to 60 seconds for 60 mins; method in brief: as §1
T2 sequence (Q9Y256 whole entry): T1 sequence (whole entry)

[2] = Cytotoxicity against human HCT116 cells assessed as cell death at 25 uM after 20 hrs by celltiter blue assay (reference value: 0.4%); type: cell-based; conditions: hct-116, 20 h
Method in brief: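 HCT-116 cells grown in DMEM with 10% FBS and 1% NEAA at 37 °C, 5% CO2, seeded 7 × 10^3 per well, exposed 20 h to 25 μM compound (0.4% DMSO vehicle; untreated control). CellTiter-Blue added for 4 h, fluorescence read at 560/590 nm. Values relative to untreated cells, mean of three independent experiments with SEM.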

[3] = target: T3, CAAX prenyl protease 1 homolog (Homo sapiens) (UniProt O75844); test: Inhibition of human FACE1-mediated CaaX protease activity at 10 uM measured every 30 to 60 seconds for 60 mins
T3 sequence (whole entry): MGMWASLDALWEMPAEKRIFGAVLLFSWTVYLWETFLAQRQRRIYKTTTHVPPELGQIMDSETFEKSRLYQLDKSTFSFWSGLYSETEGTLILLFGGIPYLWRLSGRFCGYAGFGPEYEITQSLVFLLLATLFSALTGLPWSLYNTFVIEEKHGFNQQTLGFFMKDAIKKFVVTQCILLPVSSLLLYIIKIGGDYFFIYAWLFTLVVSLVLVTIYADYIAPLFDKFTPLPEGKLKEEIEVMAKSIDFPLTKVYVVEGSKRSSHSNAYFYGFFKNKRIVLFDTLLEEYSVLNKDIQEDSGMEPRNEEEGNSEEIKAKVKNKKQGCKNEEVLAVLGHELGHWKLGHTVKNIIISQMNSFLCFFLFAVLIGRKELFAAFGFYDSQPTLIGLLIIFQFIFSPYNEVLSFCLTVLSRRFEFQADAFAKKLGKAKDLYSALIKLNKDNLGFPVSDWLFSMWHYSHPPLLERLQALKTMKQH
Method in brief: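 Human Ste24 overexpressed in yeast strain SM3614 (ste24 rce1 null); membranes 0.25 mg/mL final in 200 mM Tris pH 7.5, 200 mM NaCl, 1 mg/mL BSA. Pretreated 15 min at 30 °C with 10 μM compound in duplicate, then 20 μM ABZ-KSKTKC(farnesyl)VIQL substrate added. Fluorescence (ex 320/em 420) read every 30–60 s for 60 min at 30 °C. Initial velocities normalised via trypsin-digest maximum fluorescence and expressed as % of DMSO control. SD shown.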

[4] = tested on: Protein farnesyltransferase (Rattus norvegicus); test: Inhibition of protein farnesyltransferase (rat) at 50 uM measured every 40 seconds for 60 mins

Structure (SMILES)	Activity [1]	IC50 (CAAX prenyl protease 2)	inhibition [3]	inhibition [4]	Cell death [2]
O=C(O)c1ccc(NC(c2ccc(Br)cc2)c2ccc(Br)cc2)cc1	83%				
O=C(O)c1cccc(NC(=O)c2ccc(NC(c3ccccc3)c3ccccc3)cc2)c1	72%				
Oc1c(CNc2ccccc2)ccc2cccnc12	82%				< 10%
Oc1c(C(Nc2ccccc2)c2ccccc2)ccc2ccccc12 (stereo not given)	17%	4.9 µM	inactive		< 10%
Oc1c(C(Nc2ccccc2)c2ccccc2)cc(Cl)c2cccnc12 (stereo not given)	68%				
Oc1ccc2ccccc2c1C(Nc1ccccc1)c1ccccc1 (stereo not given)	59%				< 10%
Oc1c(C(Nc2ccccc2)C2CCCCC2)ccc2cccnc12 (stereo not given)	59%				< 10%
O=C(Nc1ccccc1)c1ccc(NC(c2ccccc2)c2ccccc2)cc1	78%				
C[C@@H](N[C@H](c1ccccc1)c1c(O)ccc2ccccc12)c1ccccc1	63%				
Oc1c(C(Nc2ccccc2)c2ccccc2)ccc2cc3ccccc3nc12 (stereo not given)	51%				
Oc1c(C(Nc2ccccc2)c2ccccc2)cc(Br)c2cccnc12 (stereo not given)	73%				
Oc1c(C(Nc2ccccc2)c2c(F)cc(Br)cc2F)ccc2ccccc12 (stereo not given)	45%	9.4 µM	inactive		40%
Oc1c(C(Nc2ccccc2)c2ccccc2)cc(Br)c2ccccc12 (stereo not given)	27%	5.4 µM	inactive		< 10%
O=C(Nc1ccccc1)c1ccc(NC(c2ccc(Br)cc2)c2ccc(Br)cc2)cc1	80%				
c1ccc(NC(c2ccccc2)c2ccc3cccnc3c2)cc1 (stereo not given)	82%				
O=C(Nc1ccc2ccccc2c1)c1ccc(NC(c2ccccc2)c2ccccc2)cc1	89%				
N#Cc1ccc2ccc(C(Nc3ccccc3)c3ccccc3)c(O)c2n1 (stereo not given)	83%				
O=C(O)c1cccc(NC(c2ccccc2)c2ccc3ccccc3c2O)c1 (stereo not given)	23%	5.3 µM	inactive	inactive	< 10%
Oc1ccc2ccc(O)c(C(Nc3ccccc3)c3ccccc3)c2c1 (stereo not given)	51%				< 10%
c1ccc(NC(c2ccccc2)c2ccc3ccccc3c2)cc1 (stereo not given)	77%				
O=C(Nc1ccccc1)c1ccc(NC(c2ccccc2)c2ccc(Br)cc2)cc1 (stereo not given)	78%				
O=C(O)c1ccc(NC(c2ccccc2)c2ccccc2)cc1	90%				
Oc1c(C(/N=C/c2ccccc2)c2ccccc2)ccc2cccnc12 (stereo not given)	73%				< 10%

More lines, main results first:

Activity [1]	IC50 (CAAX prenyl protease 2)	inhibition [3]	inhibition [4]	Structure (SMILES)	Cell death [2]
21%	3.8 µM	inactive		O=C(O)c1ccc(NC(c2ccc3ccccc3c2O)c2c(F)cc(Br)cc2F)cc1 (stereo not given)	< 10%
65%				COC(=O)c1ccc(NC(c2ccccc2)c2ccc3cccnc3c2OC)cc1 (stereo not given)	< 10%
56%				N#Cc1ccc(NC(c2ccccc2)c2ccc3cccnc3c2O)cc1 (stereo not given)	< 10%
54%	8.8 µM	inactive		Cc1ccc(NC(c2ccccc2)c2ccc3cccnc3c2O)cc1 (stereo not given)	
71%				CCOC(=O)c1ccc(NC(c2ccc(Cl)cc2)c2ccc3cccnc3c2O)cc1 (stereo not given)	< 10%
63%				CCOC(=O)c1ccc(NC(c2ccc(F)cc2)c2ccc3cccnc3c2O)cc1 (stereo not given)	< 10%
64%				O=[N+]([O-])c1ccc(NC(c2ccc(Br)cc2)c2ccc3cccnc3c2O)cc1 (stereo not given)	< 10%
85%	11 µM	inactive		O=[N+]([O-])c1ccc(C(Nc2ccccc2)c2ccc3cccnc3c2O)cc1 (stereo not given)	
34%	9.8 µM	inactive		O=C(O)c1ccc(NC(c2ccc3cccnc3c2O)C2CCCCC2)cc1 (stereo not given)	< 10%
76%				Oc1c(C(Nc2ccccc2)c2c(F)cc(Br)cc2F)ccc2cccnc12 (stereo not given)	< 10%
83%				Cc1ccc2ccc(C(Nc3ccccc3)c3ccccc3)c(O)c2n1 (stereo not given)	
79%				CCOC(=O)c1ccc(NC(c2ccccc2)c2ccc(Br)cc2)cc1 (stereo not given)	
76%	16 µM	inactive		N#Cc1ccc(C(Nc2ccc(C(=O)O)cc2)c2ccc3cccnc3c2O)cc1 (stereo not given)	
32%	8.2 µM	inactive		O=C(O)c1ccc(NC(c2ccc(F)cc2)c2ccc3cccnc3c2O)cc1 (stereo not given)	< 10%
64%				O=C(O)c1ccc(NC(c2ccc3cccnc3c2O)c2c(F)cc(Br)cc2F)cc1 (stereo not given)	< 10%
82%				CCOC(=O)c1ccc(NC(c2ccc3cccnc3c2O)C2CCCC2)cc1 (stereo not given)	< 10%
70%	14 µM	inactive		O=C(O)c1ccc(NC(c2cccnc2)c2ccc3cccnc3c2O)cc1 (stereo not given)	

Activity [1]	IC50 (CAAX prenyl protease 2)	inhibition [3]	inhibition [4]	Structure (SMILES)	Cell death [2]
25%	6.9 µM	inactive		O=C(O)c1ccc(NC(c2ccccc2)c2ccc3cccnc3c2O)cc1 (stereo not given)	< 10%
81%				O=C(NC(c1ccccc1)c1ccc2cccnc2c1O)c1ccccc1 (stereo not given)	< 10%
83%				CCOC(=O)c1ccc(NC(c2ccc(Br)cc2)c2ccc(Br)cc2)cc1	
38%	5 µM	inactive		CC(C)(C)c1ccc(NC(c2ccccc2)c2ccc3ccccc3c2O)cc1 (stereo not given)	< 10%
89%				CCCCCCCCOc1ccc(C(Nc2ccccc2)c2ccc3cccnc3c2O)cc1 (stereo not given)	
89%				CCOC(=O)c1ccc(NC(c2ccc(C(F)(F)F)cc2)c2ccc3cccnc3c2O)cc1 (stereo not given)	< 10%
23%	3.9 µM	inactive		O=C(O)c1ccc(NC(c2ccc(Br)cc2)c2ccc3ccccc3c2O)cc1 (stereo not given)	< 10%
86%				O=C(O)c1ccc(NC(c2ccccc2)c2ccc(Br)cc2)cc1 (stereo not given)	
77%				O=C(O)c1ccc2ccc(C(Nc3ccccc3)c3ccccc3)c(O)c2n1 (stereo not given)	
52%				CCOC(=O)c1ccc(NC(c2ccccc2)c2ccc3cccnc3c2O)cc1 (stereo not given)	< 10%
32%	7.1 µM	inactive		Cc1ccc(C(Nc2ccc(C(=O)O)cc2)c2ccc3cccnc3c2O)cc1 (stereo not given)	
82%				CCOC(=O)c1ccc(NC(c2ccccc2)c2ccccc2)cc1	< 10%
83%				Oc1c(C(Nc2nc3ccccc3s2)c2ccccc2)ccc2cccnc12 (stereo not given)	< 10%
75%				O=C(OCc1ccccc1)c1ccc2ccc(C(Nc3ccccc3)c3ccccc3)c(O)c2n1 (stereo not given)	
90%	38 µM	inactive		O=C(O)c1ccc(NC(c2ccccn2)c2ccc3cccnc3c2O)cc1 (stereo not given)	
19%	4.2 µM	inactive		O=C(O)c1ccc(NC(c2ccccc2)c2ccc3ccccc3c2O)cc1 (stereo not given)	< 10%
